Data: publication PMC6585996 (Clinical Pharmacology in Drug Development, 2018)
Entries after “also recorded” stand apart in the source; their conditions may differ. Read-outs that look alike come from different tables or passages of the source. Each block holds one compound with its values, some of them ahead of it.

Assays:
[1] = cited from earlier work
[2] = cited from earlier work; remark: listed apart in the source
[3] = test system: OATP; settings: cited from earlier work
[4] = cited from earlier work; remark: listed apart in the source
[5] = 10‐ and 30‐mg doses, early prototype formulations; ref Supplemental Data; cited from earlier work
[6] = test system: uridine diphosphate glucuronosyltransferase (UGT)1A1, UGT1A9; settings: forms glucuronic acid conjugates; minor contribution by UGT1A9; cited from earlier work
[7] = Safety assessments in the phase 1 food-effect study; type: in vivo, human
[8] = 30 mg with a moderate-fat meal; ref Supplemental Data; cited from earlier work
[9] = coadministered rifampin; cited from earlier work
[10] = type: in vivo, human
How it was run: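 Healthy adults aged 18–65 years (≥50 kg, BMI 18.5–31.0 kg/m2) were randomised 1:1 to a two-period crossover. Each received a single oral 30 mg tablet after ≥10 h fasting or within 30 min of a high-fat meal (~53% fat, ~870 calories), with a 14-day washout. Plasma was sampled predose to 168 h and assayed by protein precipitation plus LC-MS/MS (LLOQ 25 ng/mL, ULOQ 25,000 ng/mL). Parameters were noncompartmental. GLS mean ratios (90% CI) came from a mixed-effects model with treatment and period as fixed effects and participant as random.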

[11] = cited from earlier work; remark: listed apart in the source
[12] = single-dose oral 30 mg, fasted conditions, cited from earlier work
[13] = test system: serum albumin; settings: cited from earlier work
[14] = test system: HIV‐1; settings: cited from earlier work
[15] = 30-mg single oral dose, high-fat meal, n = 21
[16] = Fasted State vs High‐Fat Meal, 30-mg single dose, n = 21
[17] = high-fat meal compared with fasting state, 30 mg oral

Compound: C[C@@H]1CCO[C@H]2Cn3cc(C(=O)NCc4ccc(F)cc4F)c(=O)c(O)c3C(=O)N12 [Dolutegravir]
increase in plasma AUC0‐∞ ([1]; single-dose dolutegravir 50 mg with high-fat meal): 66%
increase in plasma AUC0‐∞ ([1]; single-dose dolutegravir 50 mg with low-fat meal): 33%
increase in plasma AUC0‐∞ ([1]; single-dose dolutegravir 50 mg with moderate-fat meal): 41%

Compound: Cc1nnc(C(=O)NC(C)(C)c2nc(C(=O)NCc3ccc(F)cc3)c(O)c(=O)n2C)o1 [Raltegravir]
increase in AUC from time 0 to 12 hours ([2]; raltegravir 400 mg twice daily with a high-fat meal): 2 fold
increase in AUC from time 0 to last observation ([2]; raltegravir 1200 mg (2 × 600 mg) once daily, following a high-fat meal): 1.9%
decrease in AUC from time 0 to last observation ([2]; raltegravir 1200 mg (2 × 600 mg) once daily, following a low-fat meal): 42%

effect of high-fat meal on tmax and t1/2 ([10]; 30 mg oral, high-fat meal vs fasting): Neither tmax nor t1/2 was affected
CL/F, Mean (SD) ([10]; 30-mg single oral dose, fasted state, n = 21): 0.218 (0.0611) L/h
CL/F, Mean (SD) [10, 15]: 0.191 (0.0553) L/h
t1/2, Mean (SD) [10, 15]: 41.1 (6.57) h
peak concentration of the one participant excluded from PK analysis ([10]; 2 hours after dosing, fasting conditions, 30 mg oral): 0.0987 µg/mL
AUC0‐∞, GLS Mean Ratio (90% CI) [10, 16]: 1.14 (1.02‐1.28)
C24, GLS Mean Ratio (90% CI) [10, 16]: 1.17 (1.04‐1.30)
CL/F, GLS Mean Ratio (90% CI) [10, 16]: 0.875 (0.785‐0.977)
Cmax, GLS Mean Ratio (90% CI) [10, 16]: 1.14 (1.03‐1.27)
t1/2, GLS Mean Ratio (90% CI) [10, 16]: 0.997 (0.964‐1.03)
quantifiable predose concentrations ([10]; crossover periods, 14-day washout): < 5 % of their respective Cmax values
decrease in CL/F ([10]; high-fat meal compared with after fasting, 30 mg oral): 13%
increase in maximal drug concentration [10, 17]: 14%
increase in plasma area under the concentration‐time curve [10, 17]: 14%
half-life ([10]; human, plasma, po, 30 mg): 2470 min
Compound: C[C@H]1CO[C@@H]2Cn3cc(C(=O)NCc4ccc(F)cc4F)c(=O)c(O)c3C(=O)N12 [cabotegravir, Cabotegravir]
substrate for intestinal uptake transporters such as OATP [3]: not a substrate
Biopharmaceutics Drug Disposition Classification System class [4]: class 2
passive permeability [4]: high
effect of a moderate-fat meal (30% fat, ∼670 calories) on PK [5]: did not significantly affect
metabolizing enzymes [6]: primarily metabolized by uridine diphosphate glucuronosyltransferase (UGT)1A1
treatment‐emergent laboratory abnormalities ([7]; grade 2 hypoglycemia, grade 3 increased direct bilirubin): 2 participants
electrocardiographic or vital sign abnormalities reported as AEs ([7]; single 30-mg oral doses): No clinically significant electrocardiographic or vital sign abnormalities
adverse events (grade 3/4, drug-related, serious, leading to discontinuation) ([7]; single 30-mg oral doses, fasted and fed, healthy adults): No grade 3/4 adverse events (AEs), drug‐related AEs, or AEs leading to discontinuation were reported; also recorded: no AEs or serious AEs that led to discontinuation of the study drug
half‐life, geometric mean (95% confidence interval) [8]: 38.6 h
effect of rifampin on cabotegravir exposures [9]: significantly reduced
dose proportionality of trough concentration [11]: increase in proportional to dose
dose proportionality of AUC and Cmax ([11]; dose increased from 30 to 60 mg, ref Supplemental Data): less‐than‐dose‐proportional
AUC(0-inf) ([12]; read-out: AUC0‐∞): 146 µg·h/mL
median time to peak plasma concentration (tmax) [12]: 2 h
plasma apparent terminal‐phase half‐life (t1/2) [12]: approximately 38.5 hours
binding to serum albumin [13]: highly bound
in vitro protein‐adjusted 90% inhibitory concentration [14]: 166 ng/mL
